Laboratory results published in ChEMBL document CHEMBL4028848, “Discovery of N-{4-[5-(4-Fluorophenyl)-3-methyl-2-methylsulfanyl-3H-imidazol-4-yl]-pyridin-2-yl}-acetamide (CBS-3595), a Dual p38α MAPK/PDE-4 Inhibitor with Activity against TNFα-Related Diseases” (J Med Chem, 2017).
Where “and” joins values, the source holds several entries; their conditions need not be identical. Identical values can stand only once. Blank lines part the entries; values can stand above or below the compound they belong to. Calls of active or inactive are those of the source. The rule behind the calls is not given here.

How the values were obtained:
[1] = molecular target: T1, Mitogen-activated protein kinase 14 (Homo sapiens, UniProt Q16539); assay: Inhibition of p38alpha MAPK (unknown origin) at 1 uM relative to control
[2] = molecular target: T1, Mitogen-activated protein kinase 14; assay: Inhibition of p38alpha MAPK (unknown origin)
Liver [3] = assay: Drug level in rat liver microsomes treated with CBS-3595 at 10 to 100 uM; assay type: ADME, microsome
How it was run: (§1)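 Test compound incubated at 10, 30 and 100 μM with liver microsomes from rat, Cynomolgus monkey or human, and metabolites monitored.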

Liver [4] = assay: Drug level in human liver microsomes treated with CBS-3595 at 10 to 100 uM; assay type: ADME, microsome; how it was run: as §1
[5] = Drug level in cynomolgus monkey liver microsomes treated with CBS-3595 at 10 to 100 uM; assay type: ADME, Macaca fascicularis, microsome; how it was run: as §1
CYP2D6 = CYP2D6 (Homo sapiens, UniProt P10635); assay: Inhibition of CYP2D6 (unknown origin) at 10 uM by fluorimetric assay relative to control; assay type: ADME
How it was run: (§2)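 CYP1A2, CYP2C9, CYP2C19, CYP3A4 and CYP2D6 were tested as a panel for cytochrome P450 interaction.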

[6] = Ratio of Cmax in Wistar rat at 30 mg/kg, po administered as single dose via gavage to IC50 for P38 MAPKalpha in LPS-stimulated human whole blood assessed as decrease in TNFalpha level
[7] = AUC (0 to t) in Wistar rat at 30 mg/kg, po administered as single dose via gavage by LC-MS/MS analysis; assay type: ADME, organism-based; details: in vivo
How it was run: (§3)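 Male and female Wistar rats received a single oral gavage of 30 mg/kg. Parameters are given as the mean of the two sexes.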

[8] = molecular target: Voltage-gated inwardly rectifying potassium channel KCNH2 (Homo sapiens, UniProt Q12809); assay: Inhibition of human ERG expressed in HEK293 cells by patch clamp method; assay type: cell-based
Rattus norvegicus [9] = assay: Toxicity in Wistar rat assessed as effect on microscopic appearance of liver at 100 to 2500 mg/kg, po administered for 48 hrs followed by administration of 300 mg/kg, bid for 7 days starting 8 hrs interval between first and second dose measured after 7 days; assay type: organism-based; details: in vivo, 168 h
CYP1A2 = CYP1A2 (Homo sapiens, UniProt P05177); assay: Inhibition of CYP1A2 (unknown origin) at 10 uM by fluorimetric assay relative to control; assay type: ADME; how it was run: as §2
[10] = molecular target: Mitogen-activated protein kinase 10 (Homo sapiens) (UniProt P53779); assay: Inhibition of human recombinant full length N-terminal His6 tagged JNK3 expressed in Sf21 cells at 10 uM relative to control
Rattus norvegicus [11] = assay: Toxicity in Wistar rat assessed as effect on microscopic appearance of spleen at 100 to 2500 mg/kg, po administered for 48 hrs followed by administration of 300 mg/kg, bid for 7 days starting 8 hrs interval between first and second dose measured after 7 days; assay type: organism-based; details: in vivo, 168 h
CYP2C9 = CYP2C9 (Homo sapiens, UniProt P11712); assay: Inhibition of CYP2C9 (unknown origin) at 10 uM by fluorimetric assay relative to control; assay type: ADME; how it was run: as §2
[12] = Cmax in Wistar rat at 30 mg/kg, po administered as single dose via gavage by LC-MS/MS analysis; assay type: ADME, organism-based; set-up: dose 30 mg/kg, route oral; details: in vivo; how it was run: as §3
Rattus norvegicus [13] = assay: Toxicity in Wistar rat assessed as death at 100 to 2500 mg/kg, po administered for 48 hrs followed by administration of 300 mg/kg, bid for 7 days with 8 hrs interval between first and second dose measured after 7 days; assay type: organism-based; details: in vivo, 168 h
How it was run: (§4)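 Wistar rats, maximum-tolerated-dose estimate in two steps. Step one: single oral doses of 100 (n = 1), 500 (n = 1) and 2500 mg/kg (n = 3), with clinical signs watched for 48 h. Step two: 300 mg/kg (n = 5) twice daily for 7 days, second dose 8 h after the first. After 7 days, body weight gain, blood cell number and composition, liver enzymes, and macroscopic liver and spleen were recorded.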

Rattus norvegicus [14] = assay: Toxicity in Wistar rat assessed as change in body weight at 100 to 2500 mg/kg, po administered for 48 hrs followed by administration of 300 mg/kg, bid for 7 days starting 8 hrs interval between first and second dose measured after 7 days; assay type: organism-based; details: in vivo, 168 h; how it was run: as §4
[15] = Tmax in Wistar rat at 30 mg/kg, po administered as single dose via gavage by LC-MS/MS analysis; assay type: ADME, organism-based; details: in vivo
How it was run: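 Male and female Wistar rats each received a single 30 mg/kg oral gavage dose. Tmax is the mean of males and females.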

Rattus norvegicus [16] = assay: Toxicity in Wistar rat assessed as effect on number of blood cells at 100 to 2500 mg/kg, po administered for 48 hrs followed by administration of 300 mg/kg, bid for 7 days starting 8 hrs interval between first and second dose measured after 7 days; assay type: organism-based; details: in vivo, 168 h; how it was run: as §4
[17] = molecular target: Mitogen-activated protein kinase 11 (Homo sapiens) (UniProt Q15759); assay: Inhibition of p38beta (unknown origin) at 10 uM relative to control
[18] = Fraction unbound in human plasma at 5 uM by equilibrium dialysis relative to control; assay type: ADME, cell-free
Mus musculus [19] = assay: Toxicity in DBA/1 mouse model of collagen-induced arthritis at 50 mg/kg, bid administered on day 22 post second injection of type 2 collagen; assay type: organism-based; details: in vivo
How it was run: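 Male DBA/1 mice with collagen-induced arthritis were dosed at 50 mg/kg b.i.d. starting on day 22, 1 day after the type II collagen boost. Animals were monitored for signs of toxicity, including body weight loss relative to controls.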

CYP2C19 = CYP2C19 (Homo sapiens, UniProt P33261); assay: Inhibition of CYP2C19 (unknown origin) at 10 uM by fluorimetric assay relative to control; assay type: ADME; how it was run: as §2
[20] = Half life in Wistar rat at 30 mg/kg, po administered as single dose via gavage by LC-MS/MS analysis; assay type: ADME, organism-based; details: in vivo
How it was run: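 Single oral gavage dose of 30 mg/kg given to male and female Wistar rats. PK parameters are reported as the mean of males and females.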

Rattus norvegicus [21] = assay: Toxicity in Wistar rat assessed as effect on liver enzyme at 100 to 2500 mg/kg, po administered for 48 hrs followed by administration of 300 mg/kg, bid for 7 days starting 8 hrs interval between first and second dose measured after 7 days; assay type: organism-based; details: in vivo, 168 h; how it was run: as §4
Mus musculus [22] = assay: Antiarthritic activity in DBA/1 mouse assessed as decrease in collagen-induced arthritic score at 50 mg/kg, bid administered on day 22 post second injection of type 2 collagen; assay type: functional, organism-based
How it was run: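 Collagen-induced arthritis in male DBA/1 mice. Dosing at 50 mg/kg b.i.d. began on day 22, one day after the second (boost) injection of type II collagen.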

CYP3A4 = CYP3A4 (Homo sapiens, UniProt P08684); assay: Inhibition of CYP3A4 (unknown origin) at 10 uM by fluorimetric assay relative to control; assay type: ADME; how it was run: as §2
Rattus norvegicus [23] = assay: Toxicity in Wistar rat assessed as effect on composition of blood cells at 100 to 2500 mg/kg, po administered for 48 hrs followed by administration of 300 mg/kg, bid for 7 days starting 8 hrs interval between first and second dose measured after 7 days; assay type: organism-based; details: in vivo, 168 h; how it was run: as §4
Rattus norvegicus [24] = assay: Protection against LPS-induced endotoxemia in Wistar rat assessed as inhibition of plasma TNFalpha level at 10 mg/kg, po pretreated for 1 hr followed by LPS addition measured after 90 mins relative to control; assay type: functional
Rattus norvegicus [25] = assay: In vivo inhibition of P38 MAPKalpha in Lewis rat assessed as decrease in LPS-stimulated TNFalpha level in serum at 10 mg/kg, po pretreated for 1 hr followed by LPS addition measured after 1.5 hrs post dose relative to control; assay type: functional
How it was run: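 Lewis rats, n = 8/group: females dosed orally at 10 mg/kg at −1, −3 or −5 h relative to LPS challenge, plus one male group dosed at −1 h. Male and female vehicle controls were given at −1 h. Serum TNFα was measured after LPS and compared with vehicle.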

[26] = Fraction unbound in human plasma; assay type: ADME, cell-free
How it was run: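 Plasma protein binding measured in human, Sprague–Dawley rat and Cynomolgus monkey plasma at 1, 10 and 30 μM compound. Reported as unbound fraction (%).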

Homo sapiens [27] = assay: Cmax in human assessed as roflumilast N-oxide formation at 0.5 mg, po administered as single dose; assay type: ADME, organism-based; set-up: dose 0.5 mg, route oral; details: in vivo
[28] = Cmax in human at 0.5 mg, po administered as single dose; assay type: ADME, organism-based; set-up: dose 0.5 mg, route oral; details: in vivo
Homo sapiens [29] = organism: Homo sapiens; assay: Inhibition of PDE4 in LPS-stimulated human whole blood assessed as decrease in leukotriene B4 level in plasma
Homo sapiens [30] = organism: Homo sapiens; assay: Inhibition of PDE4 in human U937 cells assessed as [3H]cAMP hydrolysis at 1 uM relative to control; assay type: cell-based
[31] = AUC (infinity) in human at 0.5 mg, po administered as single dose; assay type: ADME, organism-based; set-up: dose 0.5 mg, time infinity, route oral; details: in vivo
Homo sapiens [32] = assay: AUC (infinity) in human assessed as roflumilast N-oxide formation at 0.5 mg, po administered as single dose; assay type: ADME, organism-based; set-up: dose 0.5 mg, route oral, time infinity; details: in vivo
Rattus norvegicus [33] = assay: Antiarthritic activity in Lewis rat assessed as collagen oligomeric matrix protein level in serum at 1 mg/kg, po qd administered for 10 days (Rbv = 0.17 +/- 0.02 U/l); assay type: functional
How it was run: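 Collagen-induced arthritis in male Lewis rats (5–6 per group). Groups received vehicle, dexamethasone 1 mg/kg, test item 50 mg/kg once daily, or 25 mg/kg twice daily for 10 days. Body weight, arthritic score and paw volume were monitored, and serum COMP was measured at the end.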

Chain of Voltage-gated inwardly rectifying potassium channel KCNH2 (Q12809 whole entry): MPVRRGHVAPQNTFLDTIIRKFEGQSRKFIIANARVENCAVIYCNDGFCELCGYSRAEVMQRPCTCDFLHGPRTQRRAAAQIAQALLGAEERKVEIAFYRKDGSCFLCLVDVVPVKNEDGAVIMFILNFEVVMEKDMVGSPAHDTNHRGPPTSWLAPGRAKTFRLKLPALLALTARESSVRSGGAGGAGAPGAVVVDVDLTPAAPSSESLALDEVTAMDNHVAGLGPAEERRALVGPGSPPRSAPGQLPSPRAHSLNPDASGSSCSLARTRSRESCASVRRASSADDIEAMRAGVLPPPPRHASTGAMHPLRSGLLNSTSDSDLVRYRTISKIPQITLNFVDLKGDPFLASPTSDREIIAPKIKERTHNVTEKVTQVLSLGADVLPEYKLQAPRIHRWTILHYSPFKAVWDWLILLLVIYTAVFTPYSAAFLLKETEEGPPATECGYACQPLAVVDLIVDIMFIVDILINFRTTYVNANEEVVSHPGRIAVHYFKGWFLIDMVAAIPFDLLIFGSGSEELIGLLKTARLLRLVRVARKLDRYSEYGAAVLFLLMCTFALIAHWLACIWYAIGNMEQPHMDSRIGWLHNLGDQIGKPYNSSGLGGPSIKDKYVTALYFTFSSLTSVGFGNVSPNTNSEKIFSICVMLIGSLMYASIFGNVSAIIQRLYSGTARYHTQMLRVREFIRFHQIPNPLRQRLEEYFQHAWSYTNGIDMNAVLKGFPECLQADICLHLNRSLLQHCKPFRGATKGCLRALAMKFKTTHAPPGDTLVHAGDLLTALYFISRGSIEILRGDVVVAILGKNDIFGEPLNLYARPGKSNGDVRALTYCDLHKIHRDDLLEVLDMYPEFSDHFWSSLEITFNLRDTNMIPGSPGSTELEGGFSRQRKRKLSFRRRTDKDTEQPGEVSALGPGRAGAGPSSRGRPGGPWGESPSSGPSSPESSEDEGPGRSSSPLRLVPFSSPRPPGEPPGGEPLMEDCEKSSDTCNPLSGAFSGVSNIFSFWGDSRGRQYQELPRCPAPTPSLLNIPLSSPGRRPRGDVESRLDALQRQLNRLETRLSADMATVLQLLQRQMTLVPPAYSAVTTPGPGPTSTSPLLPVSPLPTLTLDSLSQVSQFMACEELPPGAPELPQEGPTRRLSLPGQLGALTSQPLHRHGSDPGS
T1 sequence (Q16539 whole entry): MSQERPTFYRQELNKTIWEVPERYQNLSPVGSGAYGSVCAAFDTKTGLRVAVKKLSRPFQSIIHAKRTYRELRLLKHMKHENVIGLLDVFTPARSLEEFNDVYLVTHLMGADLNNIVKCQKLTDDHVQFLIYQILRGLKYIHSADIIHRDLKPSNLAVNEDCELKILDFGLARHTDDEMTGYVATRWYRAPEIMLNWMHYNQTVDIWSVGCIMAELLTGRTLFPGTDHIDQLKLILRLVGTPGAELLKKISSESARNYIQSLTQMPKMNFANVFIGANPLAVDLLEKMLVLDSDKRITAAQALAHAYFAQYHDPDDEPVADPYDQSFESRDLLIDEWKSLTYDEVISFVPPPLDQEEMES
Chain of Mitogen-activated protein kinase 10 (Homo sapiens) (P53779 whole entry): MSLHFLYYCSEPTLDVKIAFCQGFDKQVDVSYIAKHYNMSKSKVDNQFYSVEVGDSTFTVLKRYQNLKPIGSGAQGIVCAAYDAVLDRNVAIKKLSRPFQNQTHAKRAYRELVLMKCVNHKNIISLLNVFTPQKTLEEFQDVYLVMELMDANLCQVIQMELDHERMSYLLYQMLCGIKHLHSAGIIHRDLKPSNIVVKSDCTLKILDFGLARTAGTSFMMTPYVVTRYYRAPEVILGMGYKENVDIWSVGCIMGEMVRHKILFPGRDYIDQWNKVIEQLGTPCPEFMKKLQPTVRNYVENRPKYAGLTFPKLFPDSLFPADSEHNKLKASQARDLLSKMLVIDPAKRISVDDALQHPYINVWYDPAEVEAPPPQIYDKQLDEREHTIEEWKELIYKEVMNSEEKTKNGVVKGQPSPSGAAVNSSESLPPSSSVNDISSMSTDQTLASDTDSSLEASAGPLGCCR
Chain of CYP3A4 (P08684 whole entry): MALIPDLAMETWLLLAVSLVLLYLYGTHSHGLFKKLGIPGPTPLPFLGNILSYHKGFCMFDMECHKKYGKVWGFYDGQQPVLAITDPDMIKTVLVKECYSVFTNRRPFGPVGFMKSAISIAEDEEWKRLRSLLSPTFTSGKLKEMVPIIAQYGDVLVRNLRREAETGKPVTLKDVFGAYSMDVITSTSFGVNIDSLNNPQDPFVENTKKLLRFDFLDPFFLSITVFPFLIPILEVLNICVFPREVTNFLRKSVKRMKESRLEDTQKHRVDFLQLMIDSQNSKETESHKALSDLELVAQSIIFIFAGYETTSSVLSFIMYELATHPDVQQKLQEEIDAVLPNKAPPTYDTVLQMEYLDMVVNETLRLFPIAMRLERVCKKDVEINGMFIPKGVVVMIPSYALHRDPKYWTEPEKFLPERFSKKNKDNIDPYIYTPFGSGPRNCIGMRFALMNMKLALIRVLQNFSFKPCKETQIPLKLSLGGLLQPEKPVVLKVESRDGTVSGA
Chain of CYP1A2 (P05177 whole entry): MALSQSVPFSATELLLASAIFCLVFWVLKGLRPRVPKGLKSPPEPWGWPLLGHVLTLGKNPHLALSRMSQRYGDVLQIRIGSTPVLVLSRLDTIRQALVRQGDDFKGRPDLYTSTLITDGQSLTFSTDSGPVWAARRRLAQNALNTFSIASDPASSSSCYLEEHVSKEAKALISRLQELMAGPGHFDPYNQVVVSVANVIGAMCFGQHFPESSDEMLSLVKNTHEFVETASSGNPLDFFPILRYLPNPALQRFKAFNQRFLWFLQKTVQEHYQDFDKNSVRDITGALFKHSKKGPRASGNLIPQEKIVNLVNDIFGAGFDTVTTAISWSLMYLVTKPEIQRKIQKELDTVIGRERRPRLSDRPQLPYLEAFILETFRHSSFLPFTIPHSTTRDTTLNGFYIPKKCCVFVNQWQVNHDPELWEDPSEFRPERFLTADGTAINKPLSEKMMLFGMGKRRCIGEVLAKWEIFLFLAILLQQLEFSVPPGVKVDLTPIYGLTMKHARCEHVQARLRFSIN
Chain of CYP2C19 (P33261 whole entry): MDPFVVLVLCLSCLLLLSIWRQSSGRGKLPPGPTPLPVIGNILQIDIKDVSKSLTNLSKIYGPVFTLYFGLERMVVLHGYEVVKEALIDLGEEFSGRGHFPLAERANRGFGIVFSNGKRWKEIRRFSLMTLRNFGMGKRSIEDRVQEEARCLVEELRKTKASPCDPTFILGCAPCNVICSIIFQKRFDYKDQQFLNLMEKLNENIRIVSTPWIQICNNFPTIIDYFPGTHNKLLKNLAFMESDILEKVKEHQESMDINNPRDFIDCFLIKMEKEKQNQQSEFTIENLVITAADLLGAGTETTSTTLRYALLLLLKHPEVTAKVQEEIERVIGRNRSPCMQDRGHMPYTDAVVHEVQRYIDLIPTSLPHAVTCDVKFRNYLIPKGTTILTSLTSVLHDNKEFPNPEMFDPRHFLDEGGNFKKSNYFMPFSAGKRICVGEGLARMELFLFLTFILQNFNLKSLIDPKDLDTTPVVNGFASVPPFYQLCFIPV
Chain of CYP2D6 (P10635 whole entry): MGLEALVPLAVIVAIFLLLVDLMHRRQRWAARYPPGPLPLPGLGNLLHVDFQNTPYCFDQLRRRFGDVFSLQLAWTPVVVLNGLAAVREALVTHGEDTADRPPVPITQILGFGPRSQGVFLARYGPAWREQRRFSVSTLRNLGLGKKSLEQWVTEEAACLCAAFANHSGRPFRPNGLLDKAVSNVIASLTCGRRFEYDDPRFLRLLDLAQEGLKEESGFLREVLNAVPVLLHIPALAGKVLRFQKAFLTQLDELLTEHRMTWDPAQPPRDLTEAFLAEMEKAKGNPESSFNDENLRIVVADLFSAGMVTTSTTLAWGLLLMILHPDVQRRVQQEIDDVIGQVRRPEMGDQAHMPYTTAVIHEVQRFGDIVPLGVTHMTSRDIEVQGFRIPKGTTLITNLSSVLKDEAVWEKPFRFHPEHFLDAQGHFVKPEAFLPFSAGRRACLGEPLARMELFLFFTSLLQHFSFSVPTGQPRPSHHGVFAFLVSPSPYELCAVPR
Chain of Mitogen-activated protein kinase 11 (Homo sapiens) (Q15759 whole entry): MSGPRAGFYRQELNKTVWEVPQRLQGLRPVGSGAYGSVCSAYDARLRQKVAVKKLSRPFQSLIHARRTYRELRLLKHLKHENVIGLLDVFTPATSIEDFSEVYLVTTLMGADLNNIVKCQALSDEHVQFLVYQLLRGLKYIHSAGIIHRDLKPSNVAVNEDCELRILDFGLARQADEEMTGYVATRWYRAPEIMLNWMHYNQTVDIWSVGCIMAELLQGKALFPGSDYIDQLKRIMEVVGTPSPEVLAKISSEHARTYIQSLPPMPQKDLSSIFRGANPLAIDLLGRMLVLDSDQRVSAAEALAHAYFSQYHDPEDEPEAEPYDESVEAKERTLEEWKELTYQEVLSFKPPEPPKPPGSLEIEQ
Chain of CYP2C9 (P11712 whole entry): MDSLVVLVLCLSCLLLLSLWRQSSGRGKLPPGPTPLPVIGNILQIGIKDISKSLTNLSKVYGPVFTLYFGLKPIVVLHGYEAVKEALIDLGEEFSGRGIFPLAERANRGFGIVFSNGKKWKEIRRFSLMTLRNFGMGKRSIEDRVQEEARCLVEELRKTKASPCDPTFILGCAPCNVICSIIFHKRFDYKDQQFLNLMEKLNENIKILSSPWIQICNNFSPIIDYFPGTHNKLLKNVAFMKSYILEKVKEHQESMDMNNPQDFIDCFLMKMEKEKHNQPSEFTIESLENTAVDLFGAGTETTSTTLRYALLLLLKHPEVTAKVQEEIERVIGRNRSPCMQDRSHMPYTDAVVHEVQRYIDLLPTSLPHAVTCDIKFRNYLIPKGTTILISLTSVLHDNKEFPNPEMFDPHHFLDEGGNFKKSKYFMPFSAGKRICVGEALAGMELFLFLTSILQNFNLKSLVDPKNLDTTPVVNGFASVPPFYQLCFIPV

SMILES: CC(=O)Nc1cc(-c2c(-c3ccc(F)cc3)nc([S@+](C)[O-])n2C)ccn1
inhibition [1]: 11%

SMILES: CC(=O)Nc1cc(-c2c(-c3ccc(F)cc3)nc(S(C)(=O)=O)n2C)ccn1
Drug metabolism (Liver [3]): Metabolite_Detected | Drug metabolism (Liver [4]): Metabolite_Detected | Drug metabolism [5]: Metabolite_Detected

SMILES: CSc1nc(-c2ccc(F)cc2)c(-c2ccnc(NC(C)=O)c2)n1C
inhibition at 10 µM (CYP2D6): 45% | Ratio [6]: 12.5 | AUC(0-t) [7]: 4930 ng·h/mL and 13.8 µM·h | IC50 [8]: 28.6 µM | inhibition (INH) ([8]; human, hek293): Dose-dependent effect | Activity (Rattus norvegicus [9]): Non-Toxic | inhibition at 10 µM (CYP1A2): 18% | inhibition [10]: > 70% | Activity (Rattus norvegicus [11]): Non-Toxic | inhibition at 10 µM (CYP2C9): 46% | Cmax [12]: 738 ng/mL and 2.07 µM | Activity (Rattus norvegicus [13]): Non-Toxic | Activity (Rattus norvegicus [14]): Non-Toxic | Tmax [15]: 1 h | Activity (Rattus norvegicus [16]): Non-Toxic | inhibition [17]: > 70% | fraction unbound at 5 µM [18]: 0.037 | Activity (Mus musculus [19]): Non-Toxic | inhibition at 10 µM (CYP2C19): 4% | half-life [20]: 3 h | Activity (Rattus norvegicus [21]): Non-Toxic | Activity (Mus musculus [22]): Active | inhibition at 10 µM (CYP3A4): -7% | Activity (Rattus norvegicus [23]): Non-Toxic | inhibition in vivo at 10 mg/kg (Rattus norvegicus [24]): 97%

SMILES: Cn1c(S(C)(=O)=O)nc(-c2ccc(F)cc2)c1-c1ccnc(N)c1
Drug metabolism (Liver [3]): Metabolite_Detected | Drug metabolism (Liver [4]): Metabolite_Detected | Drug metabolism [5]: Metabolite_Detected

SMILES: C[C@@H]1C[C@H]2[C@@H]3CCC4=CC(=O)C=C[C@]4(C)[C@@]3(F)[C@@H](O)C[C@]2(C)[C@@]1(O)C(=O)CO [DEXAMETHASONE]
Activity (Rattus norvegicus [33]): 0.03 U/L

Now from value to compound, other results behind:

IC50 [2]: 0.129 µM
SMILES: CC(=O)Nc1cc(-c2c(-c3ccc(F)cc3)nc([S@@+](C)[O-])n2C)ccn1

fraction unbound [26]: 0.02 | Cmax (Homo sapiens [27]): 22.4 nM | Cmax [28]: 13.1 nM | inhibition (Homo sapiens [29]): Dose-dependent effect | AUC(0-inf) [31]: 0.0868 µM·h | AUC (Homo sapiens [32]): 0.8379 µM·h
SMILES: O=C(Nc1c(Cl)cncc1Cl)c1ccc(OC(F)F)c(OCC2CC2)c1 [ROFLUMILAST]
inhibition in vivo at 10 mg/kg (Rattus norvegicus [25]): 67% | inhibition (Homo sapiens [30]): 94%
